The results in this text go back to the RNAGym collection of RNA variant scans (doi:10.1101/gad.245936.114).

Variants at the floor of the assay were thinned out.

First the molecules themselves.
B1: tRNA (parent)
chain: CUCUCGGUAGCCAAGUUGGUUUAAGGCGCAAGACUUUAAUUUAUCACUACGAAAUCUUGAGAUCGGGCGUUCGACUCGCCCCCGGGAGAUUUUUUCCUCGAGCAA

Variants of B1 are the subject of the series. Briefly: nonsense suppression (GFP-seq) (ratio to wild type); higher = more function; SUP4oc tRNA, yeast GFP reporter sort-seq. Put shortly: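 Sorted GFP/RFP bins of yeast were each Illumina-sequenced with a phred ≥30 cutoff; the cells held a genome-integrated ochre-suppressor tRNA variant from a library with ~3% random mutations, a galactose-driven GFP ochre reporter, and RFP. Culture was in raffinose/galactose medium containing 80 mg/L adenine. Nonsense suppression, termed GFPSEQ, is the median GFP/RFP of the bins weighted by each variant's estimated cell share per bin, relative to the unmutated parent tRNA, for variants reaching ≥100 reads and ≥30 cells.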
As to CUCUCGGUAGCCAAGUUGGUUUAAGGCGUAAGACUUUAAUUUAUCACUACGAAAUCUUGACAUCGGGCGUUCGACUCGCCCCCGGGAGAUUUUUUCCUCGAGCAA [C29U G61C], the nonsense suppression is 0.0261.
As for CUCUCGGUAGCCAAGUUGGUUUAAGGCGUAAGACUUUAAUUUAUCACUACGAAAUCUUGAUAUCGGGCGUUCGACUCGCCCCCGGGAGAUUUUUUCCUCGAGCAA [C29U G61U], the nonsense suppression turned out to be 0.754.
The value for CUCUCGGUAGCCAAGUUGGUUUAAGGCGUAAGACUUUAAUUUAUCACUACGAAAUCUUGAAAUCGGGCGUUCGACUCGCCCCCGGGAGAUUUUUUCCUCGAGCAA [C29U G61A] was 0.83; that for CUCUCGGUAGCCAAGUUGGUUUAAGGCGGAAGACUUUAAUUUAUCACUACGAAAUCUUGAGAUCGGGCGUUCGACUCGCCCCCGGAAGAUUUUUUCCUCGAGCAA [C29G G86A] was no more than 0.026.
Turning to CUCUCGGUAGCCAAGUUGGUUUAAGGCGUAAGACUUUAAUUUAUCACUACGAAAUCUUGAGAUCGGGCGUUCGACUCGCCCCUGGGAGAUUUUUUCCUCGAGCAA [C29U C83U], the nonsense suppression was found to be 0.0384.
For the variant CUCUCGGUAGCCAAGUUGGUUUAAGGCGGAAGACUUUAAUUUAUCACUACGAAAUCUUGAGAUCGGGCGUUCGACUCGCCCCCGGGGGAUUUUUUCCUCGAGCAA [C29G A87G], the nonsense suppression was no more than 0.026.
Consider CUCUCGGUAGCCAAGUUGGUUUAAGGCGUAAGACUUUAAUUUAUCACUACGAAAUCUUGAGAUCGGGCGUUCGACUCGCCCCCGGCAGAUUUUUUCCUCGAGCAA [C29U G86C], for which the nonsense suppression is 0.0331.
As to CUCUCGGUAGCCAAGUUGGUUUAAGGCGGAAAACUUUAAUUUAUCACUACGAAAUCUUGAGAUCGGUCGUUCGAAUCGCCCCCGGGAGAUUUUUUCCUCGAGCAA [C29G G32A G67U C75A], the nonsense suppression is no more than 0.026.
As to CUCUCGGUAGCCAAGUUGGUUUAAGGCGGAAGGCUUUAAUUUAUCACUACGAAAUCUUGAGAUCGGACGUGCGACUCGCCCCCGGAAGAUUUUUUCCUCGAGCAA [C29G A33G G67A U71G G86A], the nonsense suppression worked out at 1.12.
Regarding CUCUCGGUAGCCAAGUUGGUUUAAGGCGUAAGACUUUAAUUUAUCACUACGAAAUCUUGAGAUCGGGCGUUCGACUCGCCCCCAGGAGAUUUUUUCCUCGAGCAA [C29U G84A], the nonsense suppression was 0.0288.
For the variant CUCUCGGUAGCCAAGUUGGUUUAAGGCGCCAGACUUUAAUUUAUCACUACGAAAUCUUGUGAACGGGCCUUCGACUCGCCCCCGGGAGAUUUUUUCCUCGAGCAA [A30C A60U U63A G69C], the nonsense suppression was no more than 0.026.
For CUCUCGGUAGCCAAGUUGGUUUAAGGCGGAAGACUUUAAUUUAUCACUACGAAAUCUUGAGAUCGGGCGUUCGACUCACCCCCGGGAGAUUUUUUCCUCGAGCAA [C29G G78A] the value was no more than 0.026.
For CUCUCGGUAGCCAAGUUGGUUUAAGGCGUAAGACUUUAAUUUAUCACUACGAAAUCUUGAGAUCGGCCGUUCGACUCGCCCCCGGGAGAUUUUUUCCUCGAGCAA [C29U G67C] the value was no more than 0.026; for CUCUCGGUAGCCAAGUUGGUUUAAGGCGGAAGACUUUAAUUUAUCACUACGAAAUCUUAAGAUCGGGCGUUCGACUCGCGCCCGGGAGAUUUUUUCCUCGAGCAA [C29G G59A C80G], no more than 0.026; for CUCUCGGUAGCCAAGUUGGUUUAAGGCGUACGACUUUAAUUUAUCACUACGAAAUCUUGAGAUCGGGUGUUCGACUAGCCCCCGGGAGAUUUUUUCCUCGAGCAA [C29U A31C C68U C77A], no more than 0.026.
For the variant CUCUCGGUAGCCAAGUUGGUUUAAGGCGUAGGACUUUAAUUUAUCACUACGAAAUCUUGAGAUCGGGCGUUCGACUCGCCCCCGGGAGAUUUUUUCCUCGAGCAA [C29U A31G], the nonsense suppression is 0.0421.
The value for CUCUCGGUAGCCAAGUUGGUUUAAGGCGUAAGACUUUAAUUUAUCACUACGAAAUCGUGAGAUCGGGCGUUCGACUCGCCCCCGCGAGAUUUUUUCCUCGAGCAA [C29U U57G G85C] was no more than 0.026; that for CUCUCGGUAGCCAAGUUGGUUUAAGGCGUAAUACUUUAAUUUAUCACUACGAAAUCAUGAGGCCGGGCCUUCGACUCGCCCCCGGGAGAUUUUUUCCUCGAGCAA [C29U G32U U57A A62G U63C G69C] was no more than 0.026.
For CUCUCGGUAGCCAAGUUGGUUUAAGGCGUAAGACUUUAAUUUAUCACUACGAAAUCUUCAGAUCGGGCGUUCGACUCGCCCCCGGGAGAUUUUUUCCUCGAGCAA [C29U G59C], the nonsense suppression turned out to be 0.0272.
As to CUCUCGGUAGCCAAGUUGGUUUAAGGCGUGAGACUUUAAUUUAUCACUACGAACUCUUGAGAUCGGGCGUUCGAAUCGCCCCCGGGAGAUUUUUUCCUCGAGCAA [C29U A30G A54C C75A], the nonsense suppression came to 0.0386.
The value for CUCUCGGUAGCCAAGUUGGUUUAAGGCGUAAGACUUUAAUUUAUCACUACGAAAUCUUGAGAUCGGGCGUUCGACUCGUCCCCGGAAGAUUUUUUCCUCGAGCAA [C29U C79U G86A] was no more than 0.026.
Take CUCUCGGUAGCCAAGUUGGUUUAAGGCGUAAGACUUUAAUUUAUCACUACGAAAUCUUGAGAUCGGGCGUUCGACACGCCCCCUGGAGAUUUUUUCCUCGAGCAA [C29U U76A G84U]: the nonsense suppression was no more than 0.026.
Regarding CUCUCGGUAGCCAAGUUGGUUUAAGGCGUAAGACUUUAAUUUAUCACUACGAAAUCUUGAGAUCGGGCGUUCGACUCGCCCCCGGGGGAUUUUUUCCUCGAGCAA [C29U A87G], the nonsense suppression was found to be 0.438.
In the case of CUCUCGGUAGCCAAGUUGGUUUAAGGCGUAAGUCUUUAAUUUAUCACUACGAAAUCUUGAGAUCGGGCGUUCGACUCGCCCCCGGGAGAUUUUUUCCUCGAGCAA [C29U A33U], the nonsense suppression stood at 0.0316.
For CUCUCGGUAGCCAAGUUGGUUUAAGGCGGAAGACUUUAAUUUAUCACUACGAAAACUUGAGAUCGGGCGUUCGACUCGCCCCCGGGAGAUUUUUUCCUCGAGCAA [C29G U55A] the value was no more than 0.026.
Turning to CUCUCGGUAGCCAAGUUGGUUUAAGGCGUAAGACUUUAAUUUAUCACUACGAAAUCUUGAGAUCGGGCGUUCGACUCGCCCCCGAGAGAUUUUUUCCUCGAGCAA [C29U G85A], the nonsense suppression was found to be 1.14.
Regarding CUCUCGGUAGCCAAGUUGGUUUAAGGCGUAAGACUUUAAUUUAUCACUACGAAAUCUUGAGAUCGGGCGUUCGACUCGCCCCCGUGAGAUUUUUUCCUCGAGCAA [C29U G85U], the nonsense suppression turned out to be 0.0262.
